# Measurements reported in ChEMBL document CHEMBL4387709, “Discovery of Quinoline Analogues as Potent Antivirals against Enterovirus D68 (EV-D68)” (J Med Chem, 2019).
# Active and inactive are the calls of the source. The calls are words filed in the database; no cut-off is given here.
# Tests used:
# enterovirus D68 [1] = assay: Antiviral activity against Enterovirus D68 US/KY/14-18953 infected in human RD cells assessed as inhibition of virus-induced cytopathic effect incubated for 5 mins under shaking condition and measured after 3 days by neutral red dye-based photometric method; format: functional, organism-based; conditions: Enterovirus D, US/KY/14-18953, RD
# Outline: (§1)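 RD cells seeded one day ahead to ~90% confluence, PBS (Mg/Ca) wash, infected at ~MOI 0.01 with EV-D68 in DMEM/2% FBS/30 mM MgCl2 at 33 °C, 5% CO2. Compounds and 1% P/S added after 1 h. Plates shaken ~5 min, held 3 days, viable cells stained with neutral red (66 µg/ml), A540 read. EC50 from dose-response fits, triplicates.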
# RD [2] = assay: Inhibition of 2C protein in Enterovirus D68 US/KY/14-18953 infected in human RD cells assessed as reduction of VP1 expression at 1 uM measured at 9 hrs post infection by Western blot analysis; format: cell-based
# Outline: (§2)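 Equal protein separated and blotted to PVDF. Probed with rabbit anti-VP1 and mouse anti-GAPDH (1:3,000), HRP secondary, chemiluminescent detection. Mean of two independent experiments ± SD.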
# RD [3] = assay: Inhibition of 2C protein in Enterovirus D68 US/KY/14-18953 infected in human RD cells assessed as reduction of VP1 expression at 1 uM measured at 9 hrs post infection by DAPI-staining based microscopy; format: cell-based
# Outline: (§3)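 Fixed at 9 hpi (4% formaldehyde), 0.2% Triton X-100 permeabilized, blocked with 10% bovine serum. Stained with rabbit anti-VP1 plus Alexa-488 secondary, nuclei with 300 nM DAPI. Confocal microscopy.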
# RD [4] = assay: Inhibition of 2C protein in Enterovirus D68 US/KY/14-18953 infected in human RD cells assessed as reduction of viral RNA synthesis at 1 uM measured at 9 hrs post infection by reagent-based RT-qPCR method relative to control; format: cell-based
# Outline: (§4)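 DNase-treated. 1.2 µg reverse-transcribed with oligo(dT)18. qPCR run 95 °C 10 min, then 40 cycles of 95 °C 15 s/60 °C 60 s, with melt curve. Compared with DMSO control, one-way ANOVA, mean of two experiments ± SD.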
# [5] = Inhibition of sodium channel in rat dorsal root ganglia neurons assessed as reduction in veratridine-induced intracellular calcium influx at 2 to 50 uM after overnight incubation by Fura-2AM dye based fluorescence microscopy; format: cell-based
# Influenza A virus = assay: Antiviral activity against Influenza A virus (A/California/07/2009(H1N1)) at 10 uM after 2 days by plaque assay; format: functional, organism-based
# Influenza B virus = assay: Antiviral activity against Influenza B virus (B/Brisbane/60/2008) at 10 uM after 2 days by plaque assay; format: functional, organism-based
# enterovirus D68 [6] = assay: Antiviral activity against Enterovirus D68 US/IL/14-18956 infected in human RD cells assessed as inhibition of virus-induced cytopathic effect incubated for 5 mins under shaking condition and measured after 3 days by neutral red dye-based photometric method; format: functional, organism-based; conditions: Enterovirus D, US/IL/14-18956, RD; outline: as §1
# enterovirus D68 [7] = assay: Antiviral activity against Enterovirus D68 US/MO/14-18947 infected in human RD cells assessed as inhibition of virus-induced cytopathic effect incubated for 5 mins under shaking condition and measured after 3 days by neutral red dye-based photometric method; format: functional, organism-based; conditions: Enterovirus D, US/MO/14-18947, RD; outline: as §1
# enterovirus D68 [8] = assay: Antiviral activity against Enterovirus D68 US/MO/14-18949 infected in human RD cells assessed as inhibition of virus-induced cytopathic effect incubated for 5 mins under shaking condition and measured after 3 days by neutral red dye-based photometric method; format: functional, organism-based; conditions: Enterovirus D, US/MO/14-18949, RD; outline: as §1
# enterovirus D68 [9] = assay: Antiviral activity against Enterovirus D68 […] infected in human RD cells assessed as inhibition of virus-induced cytopathic effect incubated for 5 mins under shaking condition and measured after 3 days by neutral red dye-based photometric method; format: functional, organism-based; conditions: Enterovirus D; outline: as §1
# A549 = assay: Cytotoxicity against human A549 cells after 3 days by neutral red dye-based photometric method; format: cell-based; conditions: a549, 72 h
# Outline: (§5)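 Uninfected cells run as in the CPE assay (33 °C, 3 days, same media) with compound. Viability by neutral red staining and 540 nm absorbance. CC50 from dose-response curves, triplicate experiments.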
# HeLa = assay: Cytotoxicity against human HeLa cells after 3 days by neutral red dye-based photometric method; format: cell-based; conditions: 72 h; outline: as §5
# enterovirus D68 [10] = assay: Antiviral activity against Enterovirus D68 US/KY/14-18953 infected in human A172 cells assessed as inhibition of virus-induced cytopathic effect incubated for 5 mins under shaking condition and measured after 3 days by neutral red dye-based photometric method; format: functional, organism-based; conditions: Enterovirus D, US/KY/14-18953, A 172
# Outline: (§6)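 A172 cells (DMEM, 10% FBS) grown ~90% confluent, infected with EV-D68 at ~MOI 0.3 in DMEM/2% FBS/30 mM MgCl2 and kept at 33 °C. P/S and compounds added 1 h later. Brief orbital shaking, then 3-day incubation. Neutral red staining with 540 nm absorbance. EC50 from best-fit dose-response curves in triplicate.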
# A 172 = assay: Cytotoxicity against human A172 cells after 3 days by neutral red dye-based photometric method; format: cell-based; conditions: a 172, 72 h; outline: as §5
# enterovirus D68 [11] = assay: Antiviral activity against Enterovirus D68 US/KY/14-18953 infected in human SH-SY5Y cells assessed as inhibition of virus-induced cytopathic effect incubated for 5 mins under shaking condition and measured after 3 days by neutral red dye-based photometric method; format: functional, organism-based; conditions: Enterovirus D, US/KY/14-18953, SH-SY5Y
# Outline: (§7)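 Virus at ~MOI 1 applied to SH-SY5Y cells (50% DMEM/50% F-12, 10% FBS) at ~90% confluence in DMEM/2% FBS/30 mM MgCl2 at 33 °C. Compounds added after 1 h with 1% P/S, shaken ~5 min, incubated 3 days. Viability read by neutral red uptake (A540). EC50 fitted from dose-response, triplicate.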
# SH-SY5Y = assay: Cytotoxicity against human SH-SY5Y cells after 3 days by neutral red dye-based photometric method; format: cell-based; conditions: 72 h; outline: as §5
# enterovirus D68 [12] = assay: Antiviral activity against Enterovirus D68 US/MO/14-18947 infected in human A172 cells assessed as inhibition of virus-induced cytopathic effect incubated for 5 mins under shaking condition and measured after 3 days by neutral red dye-based photometric method; format: functional, organism-based; conditions: Enterovirus D, US/MO/14-18947, A 172; outline: as §6
# enterovirus D68 [13] = assay: Antiviral activity against Enterovirus D68 US/MO/14-18947 infected in human SH-SY5Y cells assessed as inhibition of virus-induced cytopathic effect incubated for 5 mins under shaking condition and measured after 3 days by neutral red dye-based photometric method; format: functional, organism-based; conditions: Enterovirus D, US/MO/14-18947, SH-SY5Y; outline: as §7
# RD [14] = assay: (§8) Cytotoxicity against human RD cells after 3 days by neutral red dye-based photometric method; format: cell-based; conditions: rd, 72 h
# [15] = Selectivity index, ratio of CC50 for human RD cells to EC50 for Enterovirus D68 US/KY/14-18953 infected in human RD cells; format: toxicity, cell-based; conditions: read-out: Ratio CC50/EC50
# [16] = as §8; format: cell-based; conditions: RD cells
# RD [17] = assay: Inhibition of 2C protein in Enterovirus D68 US/KY/14-18953 infected in human RD cells assessed as reduction of VP1 expression at 3 uM measured at 9 hrs post infection by DAPI-staining based microscopy; format: cell-based; outline: as §3
# RD [18] = assay: Inhibition of 2C protein in Enterovirus D68 US/KY/14-18953 infected in human RD cells assessed as reduction of VP1 expression at 3 uM measured at 9 hrs post infection by Western blot analysis; format: cell-based; outline: as §2
# RD [19] = assay: Inhibition of 2C protein in Enterovirus D68 US/KY/14-18953 infected in human RD cells assessed as reduction of viral RNA level at 3 uM measured at 9 hrs post infection by RT-qPCR method relative to control; format: cell-based; outline: as §4
# [20] = Inhibition of sodium channel in rat dorsal root ganglia neurons assessed as reduction in veratridine-induced intracellular calcium influx at 20 to 50 uM after overnight incubation by Fura-2AM dye based fluorescence microscopy; format: cell-based
SMILES,EC50 (enterovirus D68 [1]),CC50 (RD [14]),selectivity ratio [15],other results
CN(C)CCNC(=O)c1cc(-c2ccccc2)nc2ccccc12,0.4 µM,,,inhibition (RD [2]): Active; inhibition (RD [3]): Active; inhibition (RD [4]): > 99%; inhibition (INH) [5]: Not Active; Activity (Influenza A virus): inactive; Activity (Influenza B virus): inactive; EC50 (enterovirus D68 [6]): 0.2 µM; EC50 (enterovirus D68 [7]): 0.3 µM; EC50 (enterovirus D68 [8]): 0.6 µM; EC50 (enterovirus D68 [9]): 0.6 µM; CC50 (A549): 121 µM; CC50 (HeLa): 68.7 µM; EC50 (enterovirus D68 [10]): 0.4 µM; CC50 (A 172): 88.4 µM; EC50 (enterovirus D68 [11]): 0.4 µM; CC50 (SH-SY5Y): > 300 µM; EC50 (enterovirus D68 [12]): 0.3 µM; EC50 (enterovirus D68 [13]): 0.2 µM
CN(C)CCNC(=O)c1cc(-c2cccs2)nc2ccccc12,0.04 µM,,,inhibition (RD [2]): Active; inhibition (RD [3]): Active; inhibition (RD [4]): > 99%; Activity (Influenza A virus): inactive; Activity (Influenza B virus): inactive; EC50 (enterovirus D68 [6]): 0.06 µM; EC50 (enterovirus D68 [7]): 0.06 µM; EC50 (enterovirus D68 [8]): 0.05 µM; EC50 (enterovirus D68 [9]): 0.05 µM; CC50 (A549): 98.8 µM; CC50 (HeLa): 51.2 µM; EC50 (enterovirus D68 [10]): 0.02 µM; CC50 (A 172): 73.8 µM; EC50 (enterovirus D68 [11]): 0.1 µM; CC50 (SH-SY5Y): 136 µM; EC50 (enterovirus D68 [12]): 0.1 µM; EC50 (enterovirus D68 [13]): 0.01 µM
CCN(CC)CCNC(=O)c1cc(-c2cnc(N(C)C)nc2)nc2ccccc12,24.6 µM,74.2 µM,3,
CCCOc1cc(C(=O)NCCN(CC)CC)c2ccccc2n1,4.9 µM,46.7 µM,9.5,
CN(C)CCCNC(=O)c1cc(-c2ccccc2)nc2ccccc12,3.5 µM,44.9 µM,12.8,
CCN(CC)CCNC(=O)c1cc(-c2ccccc2OC)nc2ccccc12,13.9 µM,75.9 µM,5.5,
CN(C)c1ccc(NC(=O)c2cc(-c3ccccc3)nc3ccccc23)cc1,> 100 µM,> 350 µM,> 3.5,
CCOc1cc(C(=O)NCCN(CC)CC)c2ccccc2n1,5.9 µM,165 µM,27.9,
O=C(NCCCn1ccnc1)c1cc(-c2cccs2)nc2ccccc12,8.9 µM,55.7 µM,6.3,
CCN(CC)CCNC(=O)c1cc(/C=C/c2ccccc2)nc2ccccc12,0.8 µM,11.5 µM,14.4,
CN(C)CCCNC(=O)c1cc(-c2cccs2)nc2ccccc12,0.7 µM,40.5 µM,57.9,
CCN(CC)CCNC(=O)c1cc(-c2ccnn2C)nc2ccccc12,36.3 µM,133 µM,3.7,
CCN(CC)CCNC(=O)c1cc(-c2ccncc2)nc2ccccc12,6.6 µM,174 µM,26.3,
CCN(CC)CCNC(=O)c1cc(-c2ccsc2)nc2ccccc12,1 µM,46.9 µM,46.9,
CC(C)Oc1cc(C(=O)NCCN(C)C)c2ccccc2n1,1.7 µM,38.5 µM,22.6,
CCN(CC)CCNC(=O)c1cc(-c2ccn[nH]2)nc2ccccc12,19.4 µM,132 µM,6.8,
CCN(CC)CCNC(=O)c1cc(-c2cnc(OC)nc2)nc2ccccc12,87.6 µM,174 µM,2,
CCN(CC)CCNC(=O)c1cc(-c2cccc(OC)c2)nc2ccccc12,1.6 µM,36.5 µM,22.8,
CCN(CC)CCCNC(=O)c1cc(-c2ccccc2)nc2ccccc12,9.6 µM,45.4 µM,4.7,
N=C(N)N [GUANIDINE],219 µM,,> 1.4,CC50 at 72 h [16]: > 300 µM
CCOCCOc1cc(C(=O)NCCN(CC)CC)c2ccccc2n1,12.2 µM,144 µM,11.8,
CC(C)Oc1cc(C(=O)NC2CCN(C)CC2)c2ccccc2n1,17.8 µM,101 µM,5.7,
CN(C)CCNC(=O)c1cc(-c2ccccc2)nc2ccc(Cl)cc12,1.2 µM,14.3 µM,11.9,
CCN(CC)CCNC(=O)c1cc(-c2ccc(Cl)s2)nc2ccccc12,0.8 µM,6.1 µM,7.6,
CCCCOc1cc(C(=O)NCCN(CC)CC)c2ccccc2n1 [DIBUCAINE],5.3 µM,,,inhibition (RD [17]): Active; inhibition (RD [18]): Active; inhibition (RD [2]): inactive; inhibition (RD [19]): 80%; inhibition (INH) [20]: Active; Activity (Influenza A virus): inactive; Activity (Influenza B virus): inactive; EC50 (enterovirus D68 [7]): 3.5 µM; EC50 (enterovirus D68 [8]): 2.9 µM; EC50 (enterovirus D68 [9]): 2 µM; CC50 (A549): 37.5 µM; CC50 (HeLa): 36 µM; EC50 (enterovirus D68 [10]): 3.7 µM; CC50 (A 172): > 30 µM; EC50 (enterovirus D68 [11]): 1.7 µM; CC50 (SH-SY5Y): > 30 µM; EC50 (enterovirus D68 [12]): 1.9 µM; EC50 (enterovirus D68 [13]): 1.9 µM
CCN(CC)CCNC(=O)c1cc(OCc2ccccc2)nc2ccccc12,1.1 µM,13.5 µM,12.3,
CC(C)Oc1cc(C(=O)NCCN2CCN(C)CC2)c2ccccc2n1,25.9 µM,88.8 µM,3.4,
CCN(CC)CCNC(=O)c1cc(-c2ccccc2)nc2ccc(F)cc12,1.3 µM,24.9 µM,19.2,
CCC(C)Oc1cc(C(=O)NCCN(CC)CC)c2ccccc2n1 (configuration not stated),2.8 µM,15.7 µM,5.6,
CCN(CC)CCNC(=O)c1cc(OCC2CC2)nc2ccccc12,7.1 µM,38.5 µM,5.4,
